MC4R ag barr: activates human MC4R beta-arrestin recruitment; P32245; U2OS MC4R beta-arrestin complementation, luminescence; percent of melanotan II response, DMSO zero; activation, % at 8.9 µM; actives 0.98% (n = 360,000); AID 540308;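 active means activation above a per-plate cutoff, the mean activation of sample wells on that plate plus 3 SD, cut at about 8% in these data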
Beta cell apopt: beta cell apoptosis inhibition | INS-1E cytokine-induced death, ATP luminescence, 48 h; percent of positive-control rescue, neutral wells zero | protection from apoptosis, % (concentration not given with the values) | actives 0.8% (n = 300,000);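 active means Every replicate reaches about 75%, or at least half do and their mean reaches it too, limit read from the data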;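 further: 0% = cytokine-treated negative control wells and 100% = positive control rescue; higher means more ATP so stronger rescue from cytokine killing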
ANO1 block: mouse TMEM16A channel inhibition, primary screen; Q8BHY3; HEK293 TMEM16A/YFP iodide influx fluorescence, ionomycin; normalized B-score (activity score, 25-100; higher = stronger inhibition) at 10 µM; actives 1.2% (n = 310,000);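 active means ratio plate-corrected score three or more library SD toward inhibition, starting fluorescence score within five deviations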;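 further: score derived from kinetic fluorescence span divided by baseline fluorescence per well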
Target sequence (Q8BHY3 whole entry, looked up): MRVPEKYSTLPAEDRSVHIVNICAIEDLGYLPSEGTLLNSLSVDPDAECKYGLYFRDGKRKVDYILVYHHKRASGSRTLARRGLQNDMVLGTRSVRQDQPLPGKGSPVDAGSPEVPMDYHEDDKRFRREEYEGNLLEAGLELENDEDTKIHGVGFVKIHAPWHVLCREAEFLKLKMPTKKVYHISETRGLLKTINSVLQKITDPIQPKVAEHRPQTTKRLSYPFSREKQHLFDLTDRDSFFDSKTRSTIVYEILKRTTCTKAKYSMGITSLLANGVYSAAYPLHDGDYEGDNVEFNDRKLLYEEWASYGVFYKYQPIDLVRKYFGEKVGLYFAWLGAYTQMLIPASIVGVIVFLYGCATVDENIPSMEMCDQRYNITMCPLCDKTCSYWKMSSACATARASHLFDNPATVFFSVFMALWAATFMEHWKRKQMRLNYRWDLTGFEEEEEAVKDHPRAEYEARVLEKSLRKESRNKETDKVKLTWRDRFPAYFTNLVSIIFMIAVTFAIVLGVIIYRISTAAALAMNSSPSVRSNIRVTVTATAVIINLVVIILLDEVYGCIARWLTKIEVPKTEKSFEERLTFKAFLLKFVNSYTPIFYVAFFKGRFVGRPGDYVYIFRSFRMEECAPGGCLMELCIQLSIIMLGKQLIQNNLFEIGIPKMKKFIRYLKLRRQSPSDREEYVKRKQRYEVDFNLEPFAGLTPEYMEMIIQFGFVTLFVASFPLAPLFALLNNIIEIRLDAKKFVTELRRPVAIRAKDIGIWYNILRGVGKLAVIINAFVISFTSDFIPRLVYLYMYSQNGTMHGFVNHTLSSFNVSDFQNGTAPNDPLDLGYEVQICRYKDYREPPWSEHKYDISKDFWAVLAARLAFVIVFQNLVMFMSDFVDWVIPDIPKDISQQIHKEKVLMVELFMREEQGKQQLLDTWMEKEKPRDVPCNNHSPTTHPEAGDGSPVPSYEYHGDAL
CSC inhib: blocks cancer stem cells. inhibition, % at 7.5 µM. cancer stem cell-like cells viability, luminescence. actives 1.1% (n = 300,000). AID 2717; in the data active means inhibition above about 75%; tested in HMLE shEcad cells
ANO1 activ: activators or potentiators of mouse TMEM16A chloride channel | Q8BHY3 | HEK293 TMEM16A/YFP-H148Q/I152L, iodide quench fluorescence; hits give low values | B-score at 10 µM | actives 0.3% (n = 340,000);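 active means fluorescence-ratio B-score plate-corrected deviation score at least 3 library SD below zero, with starting fluorescence score within 5 deviations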;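 further: channel opened by trigger with iodide after compound preincubation; score built on the fluorescence ratio of max minus min over baseline; more negative score means more quench and so TMEM16A activation or potentiation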
MC4R antag cAMP: human MC4R antagonism in cAMP assay; P32245; MC4R-expressing cells, MTII-stimulated cAMP, LANCE TR-FRET; inhibition, % at 6.5 µM; actives 0.48% (n = 360,000); AID 540295;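 active means inhibition above its plate's cutoff, the mean of tested wells on that plate plus 3 SD, cut at about 29% in these data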;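 further: 0% = Melanotan II alone and 100% = Melanotan II plus saturating MCL0020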
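Assay system: human MC4R-expressing U2OS cells; reagent: Melanotan II stimulation of cells; dosing: 6.5 µM single dose; timing: compound 30 min, challenge 1 h, detection 1 h; signal: TR-FRET cAMP assay; replicates: one well per compound, no replicates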
cAMP nonselect: U2OS forskolin cAMP inhibition counter-screen. shares compounds with MC4R antag cAMP. parental U2OS, LANCE TR-FRET. inhibition, % at 6.5 µM. actives 26% (n = 1,600);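 active means mean inhibition over triplicates above the low-control well mean plus 3 SD, set per campaign, cut at about 13% in these data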;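 further: signal is single emission at 671 nm which falls as cellular cAMP rises; 0% = forskolin-stimulated wells and 100% = buffer without forskolin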
MC4R antag conf: human MC4R cAMP antagonism confirmation; actives 27% (n = 1,600); AID 602195; shares compounds with MC4R antag cAMP; MC4R-expressing cells, MTII-stimulated cAMP, TR-FRET; inhibition, % at 6.5 µM; in the data active means inhibition above about 29%;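 further: 0% = agonist stimulated wells alone and 100% = agonist stimulated wells plus saturating reference antagonist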
* hit, by the source's call. Sampled rows, rich in hits. Any-hit rate of the full collection: about 3.8%.

COc1ccccc1-c1c(C)oc2cc(OCC(=O)OCc3ccccc3)ccc2c1=O was read as MC4R ag barr 0, Beta cell apopt -10, ANO1 block inactive, CSC inhib -1, ANO1 activ inactive, MC4R antag cAMP 37*, cAMP nonselect 14* and MC4R antag conf 38*.
Cc1csc(N=Cc2ccc([N+](=O)[O-])o2)n1 was read as MC4R ag barr -1 and MC4R antag cAMP 1.
For O=C(Nc1cc(Cl)ccc1-n1cncn1)c1cc(F)c(F)c(F)c1F the results were MC4R ag barr 1, ANO1 block inactive, CSC inhib 1, ANO1 activ inactive, MC4R antag cAMP 31*, cAMP nonselect 24* and MC4R antag conf 50*.
Cc1ccc(NC(=O)C2=C(c3ccccc3)S(=O)(=O)CCS2(=O)=O)cc1 was read as MC4R ag barr 0, Beta cell apopt inconclusive, ANO1 block inactive, CSC inhib 79*, ANO1 activ inactive, MC4R antag cAMP 61*, cAMP nonselect 50* and MC4R antag conf 44*.
Cc1nn(-c2ccccc2)c(Cl)c1CN(C(=O)CCl)c1ccc(Cl)cc1 was read as MC4R ag barr 11*, Beta cell apopt 45, ANO1 block inactive, CSC inhib 51, ANO1 activ inactive, MC4R antag cAMP 40*, cAMP nonselect -37 and MC4R antag conf 47*.
Screening O=C(Nc1ccc(F)cc1)c1ccc2snnc2c1 returned MC4R ag barr -1, Beta cell apopt 6, ANO1 block inactive, CSC inhib -4, ANO1 activ inactive and MC4R antag cAMP 3.
`COCCN(CC(=O)NC1CCCCC1)C(=O)/C=C/C(=O)c1ccc(OC)cc1O` gave MC4R ag barr -6, ANO1 activ inactive, MC4R antag cAMP 41*, cAMP nonselect 2 and MC4R antag conf 5.
`C=C1C(=O)C23CCC4C(C)(C(=O)OC)CCCC4(C)C2CCC1(O)C3` (stereo unspecified) gave MC4R ag barr 0, ANO1 activ -8.6*, MC4R antag cAMP 40*, cAMP nonselect 22* and MC4R antag conf 38*.
For CC(=O)Nc1cnc(/C=C\CCCO)cn1 the results were MC4R ag barr -3 and MC4R antag cAMP 4.
`O=C(COC(=O)/C=C/c1ccco1)Nc1ncc(Cl)cc1Cl` gave MC4R ag barr -1, Beta cell apopt -7, ANO1 block inactive, CSC inhib -1, ANO1 activ inactive, MC4R antag cAMP 31*, cAMP nonselect -4 and MC4R antag conf -18.
For O=C(CSc1nnc(-c2ccco2)o1)c1ccc[nH]1 the results were MC4R ag barr -2, Beta cell apopt -7, ANO1 block inactive, CSC inhib -7, ANO1 activ inactive and MC4R antag cAMP -3.
`COc1ccc(S(=O)(=O)N2CCSC2C)cc1C` (stereo unspecified) gave MC4R ag barr -1, ANO1 block inactive, ANO1 activ inactive and MC4R antag cAMP 5.
`NS(=O)(=O)c1ccc(N2N=C(c3ccccc3)CC2c2ccc(Br)cc2)cc1` (stereo unspecified) gave MC4R ag barr 5, MC4R antag cAMP 37*, cAMP nonselect -13 and MC4R antag conf -16.
COc1ccc(CNC(=O)CSc2nnc(NC(=O)C3CC3)s2)cc1 was read as MC4R ag barr -1, Beta cell apopt 1, ANO1 block inactive, CSC inhib -9, ANO1 activ inactive, MC4R antag cAMP 29*, cAMP nonselect 0 and MC4R antag conf -6.
`COc1ccc(NC(=O)CN2C(=O)C(C)SC(C)C2=O)cc1` (stereo unspecified) gave MC4R ag barr -3, Beta cell apopt 0, ANO1 block inactive, CSC inhib 0, ANO1 activ inactive, MC4R antag cAMP 31*, cAMP nonselect 3 and MC4R antag conf 1.
Screening O=C(NNC(=O)c1cc(Cl)nc2ccccc12)c1ccccc1F returned MC4R ag barr -3, ANO1 block inactive, CSC inhib -9, ANO1 activ inactive and MC4R antag cAMP 0.
Screening COc1ccc(Cl)c2sc(N(CCN(C)C)C(=O)C3=COCCO3)nc12 returned MC4R ag barr -2, ANO1 activ inactive and MC4R antag cAMP 3.
Nc1nnc(-c2ccc(Cl)cc2Cl)s1 was read as MC4R ag barr -2, Beta cell apopt -5, ANO1 block inactive, CSC inhib -13, ANO1 activ inactive, MC4R antag cAMP 30*, cAMP nonselect 2 and MC4R antag conf 2.
COC(=O)c1cc(S(=O)(=O)N2CCN(c3ccccc3F)CC2)c[nH]1 was read as MC4R ag barr 0, Beta cell apopt -3, ANO1 block inactive, CSC inhib -9, ANO1 activ inactive and MC4R antag cAMP 1.
O=C(Nc1nc2cc(Cl)ccc2s1)C1CCCN(S(=O)(=O)c2cccc3cccnc23)C1 (stereo unspecified) was read as MC4R ag barr 3, Beta cell apopt -7, ANO1 block inactive, CSC inhib 38, ANO1 activ inactive, MC4R antag cAMP 29*, cAMP nonselect 2 and MC4R antag conf 19.
`CCOC(=O)c1sc(NC(=O)CCN2CCN(CC)CC2)c(C(=O)OCC)c1C` gave MC4R ag barr -4, Beta cell apopt -1, ANO1 block inactive, CSC inhib 35, ANO1 activ inactive, MC4R antag cAMP 42*, cAMP nonselect 7 and MC4R antag conf 26.
`CCOC(=O)c1cnc2ccc(OCC)cc2c1N(C)Cc1ccccc1` gave MC4R ag barr 3, Beta cell apopt 4, ANO1 block inactive, ANO1 activ inactive, MC4R antag cAMP 30*, cAMP nonselect 0 and MC4R antag conf 31*.
Screening COc1ccc(C(=O)Oc2ccc3ccc(=O)oc3c2)cc1 returned MC4R ag barr 2, Beta cell apopt -8, ANO1 block inactive, CSC inhib -1, ANO1 activ inactive and MC4R antag cAMP 6.
For O=C(CN1c2cccc3cccc(c23)S1(=O)=O)Nc1c(F)c(F)c(F)c(F)c1F the results were MC4R ag barr 0, Beta cell apopt -2, CSC inhib -12, ANO1 activ inactive and MC4R antag cAMP 1.
